Measured values published in ChEMBL document CHEMBL3526002, “Tissue distribution and identification of radioactivity components at elimination phase after oral administration of [¹⁴C]CS-1036, an α-amylase inhibitor, to rats” (Drug Metab Dispos, 2013).

Legend:
Parameters in all cases: dose 5 mg/kg, dosed compound name [14C]CS-1036, route oral
Conditions in all cases: in vivo
[1] = Drug uptake in albino F344/DuCrlCrlj rat fat assessed as ng equivalent of CS-1036 at 5 mg/kg, po after 24 hrs by liquid scintillation counting; assay type: ADME, organism-based, Adipose tissue
In short: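 Male F344/DuCrlCrlj rats (bought at 7 weeks, acclimatized 5–6 days; 159–167 g; n = 3 per time point) received a single oral dose of [14C]CS-1036 at 5 mg/kg. White adipose tissue was collected after abdominal aortic bleeding at 1, 4, 8, 24, 72, 168 or 336 h. Samples were counted by LSC with external-standard efficiency correction. Results were converted to ng equivalents per g from specific activity and sample weight.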

[2] = Drug uptake in albino F344/DuCrlCrlj rat bone marrow at 5 mg/kg, po after 24 hrs by liquid scintillation counting; assay type: ADME, organism-based
[3] = Drug uptake in albino F344/DuCrlCrlj rat mandibular gland at 5 mg/kg, po after 1 hr by liquid scintillation counting; assay type: ADME, organism-based
Aorta = assay: Drug uptake in albino F344/DuCrlCrlj rat aorta assessed as ng equivalent of CS-1036 at 5 mg/kg, po after 168 hrs by liquid scintillation counting; assay type: ADME, organism-based
Stomach [4] = assay: Drug uptake in albino F344/DuCrlCrlj rat stomach at 5 mg/kg, po after 1 hr by liquid scintillation counting; assay type: ADME, organism-based
Pancreas [5] = assay: Drug uptake in albino F344/DuCrlCrlj rat pancreas at 5 mg/kg, po after 168 hrs by liquid scintillation counting; assay type: ADME, organism-based
Blood [6] = assay: Drug uptake in albino F344/DuCrlCrlj rat blood at 5 mg/kg, po after 8 hrs by liquid scintillation counting; assay type: ADME, organism-based
In short: (§1)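 Male rats (159–167 g; n = 3) received a single oral dose of [14C]CS-1036 at 5 mg/kg. Blood was drawn from the abdominal aorta at 1, 4, 8, 24, 72, 168 and 336 h. Radioactivity was counted by LSC with external-standard efficiency correction. Results are expressed as ng equivalent/ml from the specific activity and sample volume; mean + S.D.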

Liver = assay: Drug uptake in albino F344/DuCrlCrlj rat liver assessed as ng equivalent of CS-1036 at 5 mg/kg, po after 24 hrs by liquid scintillation counting; assay type: ADME, organism-based
Blood [7] = assay: Drug uptake in albino F344/DuCrlCrlj rat blood at 5 mg/kg, po after 72 hrs by liquid scintillation counting; assay type: ADME, organism-based; in short: as §1
Thymus [8] = assay: Drug uptake in albino F344/DuCrlCrlj rat thymus assessed as ng equivalent of CS-1036 at 5 mg/kg, po after 24 hrs by liquid scintillation counting; assay type: ADME, organism-based
[9] = Drug uptake in albino F344/DuCrlCrlj rat pituitary gland at 5 mg/kg, po after 24 hrs by liquid scintillation counting; assay type: ADME, organism-based
Thymus [10] = assay: Drug uptake in albino F344/DuCrlCrlj rat thymus at 5 mg/kg, po after 4 hrs by liquid scintillation counting; assay type: ADME, organism-based
Kidney [11] = assay: Drug uptake in albino F344/DuCrlCrlj rat kidney assessed as ng equivalent of CS-1036 at 5 mg/kg, po after 8 hrs by liquid scintillation counting; assay type: ADME, organism-based
Stomach [12] = assay: Drug uptake in albino F344/DuCrlCrlj rat stomach at 5 mg/kg, po after 336 hrs by liquid scintillation counting; assay type: ADME, organism-based
Small intestine = assay: Drug uptake in albino F344/DuCrlCrlj rat small intestine assessed as ng equivalent of CS-1036 at 5 mg/kg, po after 1 hr by liquid scintillation counting; assay type: ADME, organism-based
[13] = Drug uptake in albino F344/DuCrlCrlj rat brown fat at 5 mg/kg, po after 8 hrs by liquid scintillation counting; assay type: ADME, organism-based, Brown adipose tissue
[14] = Drug uptake in albino F344/DuCrlCrlj rat mandibular gland assessed as ng equivalent of CS-1036 at 5 mg/kg, po after 72 hrs by liquid scintillation counting; assay type: ADME, organism-based
Blood [15] = assay: Drug uptake in albino F344/DuCrlCrlj rat blood at 5 mg/kg, po after 168 hrs by liquid scintillation counting; assay type: ADME, organism-based
In short: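 Male F344/DuCrlCrlj rats (159–167 g; n = 3 per time point) received a single oral dose of [14C]CS-1036 at 5 mg/kg. Blood was taken from the abdominal aorta at 1, 4, 8, 24, 72, 168 and 336 h. Radioactivity was counted by LSC with external-standard efficiency correction. Results were converted to ng equivalent of CS-1036/ml using specific activity and sample volume, and reported as mean + S.D.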

Zone of skin [16] = assay: Drug uptake in albino F344/DuCrlCrlj rat skin at 5 mg/kg, po after 1 hr by liquid scintillation counting; assay type: ADME, organism-based
[17] = Drug uptake in albino F344/DuCrlCrlj rat mandibular gland assessed as ng equivalent of CS-1036 at 5 mg/kg, po after 168 hrs by liquid scintillation counting; assay type: ADME, organism-based
Pancreas [18] = assay: Drug uptake in albino F344/DuCrlCrlj rat pancreas at 5 mg/kg, po after 8 hrs by liquid scintillation counting; assay type: ADME, organism-based
Spleen [19] = assay: Drug uptake in albino F344/DuCrlCrlj rat spleen assessed as ng equivalent of CS-1036 at 5 mg/kg, po after 1 hr by liquid scintillation counting; assay type: ADME, organism-based
Kidney [20] = assay: Drug uptake in albino F344/DuCrlCrlj rat kidney at 5 mg/kg, po after 4 hrs by liquid scintillation counting; assay type: ADME, organism-based
Lung [21] = assay: Drug uptake in albino F344/DuCrlCrlj rat lung at 5 mg/kg, po after 72 hrs by liquid scintillation counting; assay type: ADME, organism-based
[22] = Drug uptake in albino F344/DuCrlCrlj rat eyeball assessed as ng equivalent of CS-1036 at 5 mg/kg, po after 1 hr by liquid scintillation counting; assay type: ADME, organism-based
Zone of skin [23] = assay: Drug uptake in albino F344/DuCrlCrlj rat skin assessed as ng equivalent of CS-1036 at 5 mg/kg, po after 8 hrs by liquid scintillation counting; assay type: ADME, organism-based
Spleen [24] = assay: Drug uptake in albino F344/DuCrlCrlj rat spleen at 5 mg/kg, po after 72 hrs by liquid scintillation counting; assay type: ADME, organism-based
[25] = Drug uptake in albino F344/DuCrlCrlj rat eyeball assessed as ng equivalent of CS-1036 at 5 mg/kg, po after 8 hrs by liquid scintillation counting; assay type: ADME, organism-based
Kidney [26] = assay: Drug uptake in albino F344/DuCrlCrlj rat kidney assessed as ng equivalent of CS-1036 at 5 mg/kg, po after 1 hr by liquid scintillation counting; assay type: ADME, organism-based
Lung [27] = assay: Drug uptake in albino F344/DuCrlCrlj rat lung at 5 mg/kg, po after 1 hr by liquid scintillation counting; assay type: ADME, organism-based
[28] = Drug uptake in albino F344/DuCrlCrlj rat trachea assessed as ng equivalent of CS-1036 at 5 mg/kg, po after 24 hrs by liquid scintillation counting; assay type: ADME, organism-based
[29] = Drug uptake in albino F344/DuCrlCrlj rat trachea assessed as ng equivalent of CS-1036 at 5 mg/kg, po after 8 hrs by liquid scintillation counting; assay type: ADME, organism-based
[30] = Drug uptake in albino F344/DuCrlCrlj rat thyroid gland at 5 mg/kg, po after 336 hrs by liquid scintillation counting; assay type: ADME, organism-based
[31] = Drug uptake in albino F344/DuCrlCrlj rat brown fat assessed as ng equivalent of CS-1036 at 5 mg/kg, po after 72 hrs by liquid scintillation counting; assay type: ADME, organism-based, Brown adipose tissue

C[C@H]1O[C@@H](O[C@H]2[C@H](O)[C@@H](O)[C@@H](O[14C@H]3[14C@H](O)[14CH2]N[14C@@H]3[14CH2]O)O[C@@H]2CO)[C@H](O)[C@@H](O)[C@@H]1O
Radiolabel recovery [1]: 21 ngequiv/g | Radiolabel recovery [2]: 116 ngequiv/g | Radiolabel recovery [3]: 43.4 ngequiv/g | Radiolabel recovery (Aorta): 6.8 ngequiv/g | Radiolabel recovery (Stomach [4]): 1670 ngequiv/g | Radiolabel recovery (Pancreas [5]): 79.2 ngequiv/g | Radiolabel recovery (Blood [6]): 22.1 ngequiv/ml | Radiolabel recovery (Liver): 37 ngequiv/g | Radiolabel recovery (Blood [7]): 16.1 ngequiv/ml | Radiolabel recovery (Thymus [8]): 5.8 ngequiv/g | Radiolabel recovery [9]: 70.8 ngequiv/g | Radiolabel recovery (Thymus [10]): 22 ngequiv/g | Radiolabel recovery (Kidney [11]): 1970 ngequiv/g | Radiolabel recovery (Stomach [12]): 11.9 ngequiv/g | Radiolabel recovery (Small intestine): 86500 ngequiv/g | Radiolabel recovery [13]: 28.9 ngequiv/g | Radiolabel recovery [14]: 9.5 ngequiv/g | Radiolabel recovery (Blood [15]): 8.55 ngequiv/ml | Radiolabel recovery (Zone of skin [16]): 38.3 ngequiv/g | Radiolabel recovery [17]: 7 ngequiv/g | Radiolabel recovery (Pancreas [18]): 325 ngequiv/g | Radiolabel recovery (Spleen [19]): 57.2 ngequiv/g | Radiolabel recovery (Kidney [20]): 383 ngequiv/g | Radiolabel recovery (Lung [21]): 51.3 ngequiv/g | Radiolabel recovery [22]: 3.2 ngequiv/g | Radiolabel recovery (Zone of skin [23]): 71.6 ngequiv/g | Radiolabel recovery (Spleen [24]): 70.6 ngequiv/g | Radiolabel recovery [25]: 18.9 ngequiv/g | Radiolabel recovery (Kidney [26]): 102 ngequiv/g | Radiolabel recovery (Lung [27]): 47.1 ngequiv/g | Radiolabel recovery [28]: 7.1 ngequiv/g | Radiolabel recovery [29]: 17.8 ngequiv/g | Radiolabel recovery [30]: 14.5 ngequiv/g | Radiolabel recovery [31]: 136 ngequiv/g
